From ChEMBL document CHEMBL1240383, “Acquisition of flucytosine, azole, and caspofungin resistance in Candida glabrata bloodstream isolates serially obtained from a hematopoietic stem cell transplant recipient” (2010)
Values after ≈ are worked out from the molar mass of the structure shown.

Assays:
Nakaseomyces glabratus [1] = experiment: Antimicrobial activity against flucytosine, azole, and caspofungin resistant Candida glabrata bloodstream isolate 1 serially obtained from hematopoietic stem cell transplant recipient by Etest; type: functional
How it was run: (§1)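 MICs by Etest following the strip maker's instructions, with C. parapsilosis ATCC 22019 as control strain. FLC, VRC and 5FC were interpreted by published CLSI criteria. For caspofungin a susceptibility breakpoint of ≤2 mg/liter was used. Isolates were serial C. glabrata blood-culture isolates from one patient, judged the same genotype by PCR of 8 microsatellite regions with fluorescent primers.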

Nakaseomyces glabratus [2] = experiment: Antimicrobial activity against flucytosine, azole, and caspofungin resistant Candida glabrata bloodstream isolate 3 harboring Fur1 G190D mutation serially obtained from hematopoietic stem cell transplant recipient by Etest
Nakaseomyces glabratus [3] = experiment: Antimicrobial activity against flucytosine, azole, and caspofungin resistant Candida glabrata bloodstream isolate 4 harboring FKS2 T1988C mutation and overexpressing CDR1 and CDR2 genes serially obtained from hematopoietic stem cell transplant recipient by Etest; type: functional; how it was run: as §1
Nakaseomyces glabratus [4] = experiment: Antimicrobial activity against flucytosine, azole, and caspofungin resistant Candida glabrata bloodstream isolate 2 harboring Fur1 G190D mutation serially obtained from hematopoietic stem cell transplant recipient by Etest
Nakaseomyces glabratus [5] = experiment: Antimicrobial activity against flucytosine, azole, and caspofungin resistant Candida glabrata bloodstream isolate 5 harboring FKS2 T1988C mutation and overexpressing CDR1 and CDR2 genes serially obtained from hematopoietic stem cell transplant recipient by Etest; type: functional; how it was run: as §1

Compound `C[C@@H](c1ncncc1F)[C@](O)(Cn1cncn1)c1ccc(F)cc1F` [VORICONAZOLE] has an MIC (Nakaseomyces glabratus [1]) of 0.25 µg/mL (≈ 0.716 µM), an MIC (Nakaseomyces glabratus [2]) of 0.047 µg/mL (≈ 0.135 µM) and an MIC (Nakaseomyces glabratus [3]) of 12 µg/mL (≈ 34.4 µM). It also gave an MIC (Nakaseomyces glabratus [4]) of 0.125 µg/mL (≈ 0.358 µM) and an MIC (Nakaseomyces glabratus [5]) of 16 µg/mL (≈ 45.8 µM).

Compound `CC[C@H](C)C[C@H](C)CCCCCCCCC(=O)N[C@H]1C[C@@H](O)[C@@H](NCCN)NC(=O)[C@@H]2[C@@H](O)CCN2C(=O)[C@H]([C@H](O)CCN)NC(=O)[C@H]([C@H](O)[C@@H](O)c2ccc(O)cc2)NC(=O)[C@@H]2C[C@@H](O)CN2C(=O)[C@H]([C@@H](C)O)NC1=O` [CASPOFUNGIN] has an MIC (Nakaseomyces glabratus [1]) of 0.19 µg/mL (≈ 0.174 µM), an MIC (Nakaseomyces glabratus [2]) of 0.125 µg/mL (≈ 0.114 µM) and an MIC (Nakaseomyces glabratus [3]) of over 32 µg/mL. It also gave an MIC (Nakaseomyces glabratus [4]) of 0.125 µg/mL (≈ 0.114 µM) and an MIC (Nakaseomyces glabratus [5]) of over 32 µg/mL.

Work on `OC(Cn1cncn1)(Cn1cncn1)c1ccc(F)cc1F` [FLUCONAZOLE] yielded an MIC (Nakaseomyces glabratus [2]) of 1 µg/mL (≈ 3.27 µM), an MIC (Nakaseomyces glabratus [3]) of over 256 µg/mL and an MIC (Nakaseomyces glabratus [4]) of 2 µg/mL (≈ 6.53 µM). The MIC (Nakaseomyces glabratus [5]) was over 256 µg/mL.

`Nc1nc(=O)[nH]cc1F` [FLUCYTOSINE] showed an MIC (Nakaseomyces glabratus [1]) of 0.004 µg/mL (≈ 0.031 µM), an MIC (Nakaseomyces glabratus [2]) of over 32 µg/mL and an MIC (Nakaseomyces glabratus [3]) of 0.004 µg/mL (≈ 0.031 µM). For the same compound, the MIC (Nakaseomyces glabratus [4]) was over 32 µg/mL and the MIC (Nakaseomyces glabratus [5]) was 0.004 µg/mL (≈ 0.031 µM).

`C[C@@H]1[C@H](O)[C@@H](C)/C=C/C=C/C=C/C=C/C=C/C=C/C=C/[C@H](O[C@@H]2O[C@H](C)[C@@H](O)[C@H](N)[C@@H]2O)C[C@@H]2O[C@](O)(C[C@@H](O)C[C@@H](O)[C@H](O)CC[C@@H](O)C[C@@H](O)CC(=O)O[C@H]1C)C[C@H](O)[C@H]2C(=O)O` [AMPHOTERICIN B] gave an MIC (Nakaseomyces glabratus [2]) of 0.75 µg/mL (≈ 0.812 µM), an MIC (Nakaseomyces glabratus [3]) of 0.75 µg/mL (≈ 0.812 µM) and an MIC (Nakaseomyces glabratus [4]) of 2 µg/mL (≈ 2.16 µM). For the same compound, the MIC (Nakaseomyces glabratus [5]) was 0.75 µg/mL (≈ 0.812 µM).
